Shown are actives, neighbours in structure and some others; about 3.7% of the full set was active somewhere.
KCNK3 inh: human KCNK3 channel inhibition, primary screen. O14649. CHO-KCNK3 thallium flux, FluxOR fluorescence; stronger effect = lower value. B-score at 10 µM. actives 0.84% (n = 340,000);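 active = B-score under library mean minus 4 SD, starting fluorescence ratio at most library mean plus 5 SD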;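 note: more negative B-score means stronger inhibition of thallium flux through KCNK3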
Kir21 inh: blocks the mouse Kir2.1 inward-rectifier potassium channel; B-score at 10 µM; HEK293-Kir2.1, FluxOR thallium flux fluorescence; stronger effect = lower value; actives 0.85% (n = 310,000); P35561;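 active = fluorescence ratio B-score at or below minus 3 SD of library scores, with starting-brightness B-score within 2 SD, cut at about -4.2 in these data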;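 note: channel flux triggered by added potassium and thallium sulfate stimulus; B-score of peak minus minimum fluorescence over baseline after thallium stimulus; more negative B-score means stronger Kir2.1 block with less thallium influx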
Target sequence (P35561 whole entry, looked up): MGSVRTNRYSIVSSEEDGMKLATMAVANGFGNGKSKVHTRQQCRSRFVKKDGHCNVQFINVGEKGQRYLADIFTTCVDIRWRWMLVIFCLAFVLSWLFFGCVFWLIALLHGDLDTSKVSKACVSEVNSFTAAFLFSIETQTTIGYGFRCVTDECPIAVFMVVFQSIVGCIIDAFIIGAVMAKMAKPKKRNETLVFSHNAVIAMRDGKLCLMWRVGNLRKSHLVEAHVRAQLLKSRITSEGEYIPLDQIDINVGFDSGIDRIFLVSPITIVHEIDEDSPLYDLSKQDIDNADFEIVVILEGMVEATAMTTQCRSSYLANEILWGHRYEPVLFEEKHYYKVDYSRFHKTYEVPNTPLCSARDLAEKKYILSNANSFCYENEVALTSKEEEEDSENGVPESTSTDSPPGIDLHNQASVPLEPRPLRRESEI
hERG protect: compounds protecting human hERG from proarrhythmic drug block; AID 1511; Q12809; actives 0.51% (n = 310,000); activation (rescue from dofetilide block), less the hit threshold, % at 10 µM; CHO-hERG, FluxOR thallium flux, dofetilide IC70 present;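 active = activation above the mean of controls blocked by dofetilide plus 5 SD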;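 note: thallium influx through hERG after potassium depolarization seen as dye fluorescence rise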
KCNK9 inh: inhibitors of human KCNK9 two-pore domain potassium channel; Q9NPC2; HEK293 KCNK9, FluxOR thallium flux fluorescence; stronger effect = lower value; B-score at 10 µM; actives 1.2% (n = 310,000);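 active = ratio B-score over 3 SD below the library mean, with starting fluorescence within 5 SD of its mean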;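 note: negative B-score means less thallium flux so channel inhibition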
KCNQ1 inh: inhibitors of human KCNQ1 potassium channel | P51787 | CHO-K1 KCNQ1, FluxOR thallium flux fluorescence; stronger effect = higher value | B-score at 10 µM | actives 1.3% (n = 310,000) | AID 2642;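 active = compounds whose thallium flux B-score, printed positive for inhibition, exceeds three library SD while starting fluorescence stays within three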;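 note: channel opened by potassium depolarization with thallium stimulus after 20 min compound exposure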
KCNQ1 pot: potentiates or activates the human KCNQ1 potassium channel; actives 0.35% (n = 310,000); AID 2648; B-score at 10 µM; P51787; CHO-K1 KCNQ1, thallium flux FluxOR fluorescence; stronger effect = higher value;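 active = fluorescence ratio B-score, a plate-corrected score, at least three library SD, with initial intensity B-score within 5 SD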
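System: CHO-K1 cells stably expressing KCNQ1 / Medium: assay buffer for compound exposure, DMSO matched across wells / Reagent: thallium- and potassium-containing depolarizing buffer / Compound: one concentration, matched DMSO / Incubation: 20 min compound pretreatment at room temperature / Measured by: kinetic FluxOR fluorescence, 10 s baseline plus 110 s post-stimulus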
Numbers without * were called inactive; i = inactive; · = no result given.

SMILES	KCNK3 inh	Kir21 inh	hERG protect	KCNK9 inh	KCNQ1 inh	KCNQ1 pot
O=C(CCCN1C(=O)NC2(CCCC2)C1=O)Nc1ccc(Cl)c(S(=O)(=O)N2CCOCC2)c1	i	·	·	·	·	·
COc1ccc(/C(N)=N/OC(=O)CC2CCCCC2)cc1	i	1.2	-6	i	i	i
CCN1C(=O)C(CC(=O)Nc2ccc(OC)cc2)N(CCc2ccc(OC)cc2)C1=S (stereo unspecified)	i	0	-26	i	6*	i
Cn1c(CCC(=O)O)nc2cc(S(=O)(=O)N3CCCCC3)ccc21	i	·	·	·	·	·
COc1ccc(CNC(=O)c2ccc(N3CCOCC3)c([N+](=O)[O-])c2)cc1	i	-4.9*	-2	i	i	i
COc1ccccc1N1CCN(C(=O)CC(NC(=O)c2ccccc2Cl)c2ccccc2)CC1 (stereo unspecified)	i	·	·	·	·	·
Clc1ccc(CN2CCC(c3nc4ccc(Cl)cc4[nH]3)CC2)cc1	i	-8*	-13	i	i	i
CCOC(=O)C1CCN(Cc2cccc(Oc3ccccc3)c2)CC1	i	-6.1*	-7	i	i	i
Oc1ccccc1C(=S)N1CCN(C(=S)c2ccccc2O)CC1	i	-0.9	-1	i	i	i
O=C(Nc1ccccc1Sc1ccccc1)C1CCCO1 (stereo unspecified)	i	-4.8*	-5	i	i	i
CCOc1ccc(N2CC(C(=O)NC3=NCCS3)CC2=O)cc1 (stereo unspecified)	i	0.05	-8	i	i	i
C=CCn1c(NCc2c[nH]c3ccccc23)nc2ccccc21	i	-5.6*	-16	i	i	i
CCCCC1CCC(C(=O)Nc2ccc(N3CCOCC3)cc2N2CCOCC2)CC1 (stereo unspecified)	i	·	·	·	·	·
CN(C)CCNC(=O)c1cc2sc3ccccc3c2s1	i	-4.2*	-12	i	i	i
O=C(Nc1ccccc1Cc1ccccc1)c1ccccc1NS(=O)(=O)c1ccc(Cl)s1	i	-0.09	-15	i	8*	i
Cc1cc(C)n(-c2nnc(C)n2/N=C/c2ccccc2F)n1	i	-0.62	-6	i	i	i
Cc1cc(C)n(CCCNC(=O)CCNS(=O)(=O)c2ccccc2C(F)(F)F)n1	i	1.8	-7	i	i	i
CC(=O)C1CCC2C3CC=C4CC(SC(=N)N)CCC4(C)C3CCC12C (stereo unspecified)	-9.2*	·	·	·	·	·
O=C(COC(=O)/C=C/c1ccc(F)cc1)NC1CCS(=O)(=O)C1 (stereo unspecified)	i	·	·	·	·	·
CN(Cc1ccccc1)c1ccc2nnc(-c3ccccc3)n2n1	i	-5.2*	-19	i	i	i
CN1CCN(C(CNC(=O)Nc2ccc(Cl)cc2)c2ccc(F)cc2)CC1 (stereo unspecified)	i	-0.96	-11	i	6*	i
CC(=O)c1cccc(S(=O)(=O)N2CCN(CCOc3ccccc3)CC2)c1	i	·	·	·	·	·
O=C(O)Cc1ccc(O)c(O)c1	i	0.76	-4	i	i	i
Cc1ccsc1CN(C)C(=O)C(NC(=O)c1cccc(S(=O)(=O)N2CCOCC2)c1)C(C)C (stereo unspecified)	i	·	·	·	·	·
Cc1ccc(-c2nc(NC(=O)CSc3cc(C)c4ccccc4n3)ns2)cc1	i	-0.52	-6	i	i	i
SMILES	KCNK3 inh	Kir21 inh	hERG protect	KCNK9 inh	KCNQ1 inh	KCNQ1 pot
CC(=O)N(Cc1ccc(F)cc1)C1=C(NCc2ccccc2)C(=O)c2ccccc2C1=O	i	-1.4	-9	-7.9*	i	i
Cc1ccc(NC(=O)c2ccc(Cl)c(S(=O)(=O)Nc3c(C)n(C)n(-c4ccccc4)c3=O)c2)cc1Cl	i	·	·	·	·	·
COc1ccccc1NC(=O)C(C)OC(=O)CCC1CCCCC1 (stereo unspecified)	-8.9*	-2.4	-16	i	i	i
CC(C)Cc1cc(CNC(=O)C2CCC(=O)N(CCc3cccc(F)c3)C2)on1 (stereo unspecified)	i	-0.55	-5	i	i	i
c1ccc(COc2ccc(OCCCCN3CCCCC3)cc2)cc1	i	-4.7*	-14	i	i	i
CCC(=O)N1N=C(c2cccs2)CC1c1ccc(C)cc1 (stereo unspecified)	i	0.8	5.1*	i	i	i
O=C(Nc1ccc(N2CCCC2)c(S(=O)(=O)Nc2cccc(C(F)(F)F)c2)c1)c1cccs1	i	-0.26	-8	-7*	i	i
Cc1nn(-c2ccccc2)c2nc(C(Cl)(Cl)Cl)[nH]c(=O)c12	i	2.4	-14	i	i	12*
Cc1ccc(N(Cc2ccccc2)C(=O)c2cc(S(=O)(=O)N3CCOCC3)ccc2C)cc1	i	-0.32	-13	i	i	i
CC(C)CC(C(=O)NC1CCCCC1)N(Cc1cccs1)C(=O)c1snc(C(N)=O)c1N (stereo unspecified)	i	0.55	-21	i	8*	i
CC(C)C(NS(=O)(=O)c1cccc2nsnc12)C(=O)NC1CCCCC1C (stereo unspecified)	i	-0.5	-6	i	i	i
COc1ccc(CN2CCC(C(=O)Nc3ccc(Oc4cccnc4)cc3)CC2)cc1	i	-5.4*	-12	i	i	i
CC(NC(=O)Nc1cccc([N+](=O)[O-])c1)(C(F)(F)F)C(F)(F)F	i	0.58	-22	i	12*	i
CC(C)c1cc(Br)ccc1OCCCN1C(=O)NC(C)(C)C1=O	i	-6.8*	-17	i	i	i
C[C@H](NS(=O)(=O)OCC(Cl)(Cl)Cl)C1CC1c1ccccc1 (stereo partly specified)	i	1.1	-10	i	6*	i
COn1c(=O)c(-c2ccc(C)cc2)[n+]([O-])c2ccccc21	i	-0.29	-10	i	i	i
CN(C)c1ccc(C=c2c3ccccc3n3c2cc(-c2ccccc2)[n+]3C)cc1	-15*	·	·	·	·	·
COc1ccc(CC(=O)Nc2nc(-c3cc(OC)ccc3OC)cs2)cc1	i	-0.29	-10	i	i	i
CC[C@]12C(=O)N(C)C[C@H]([C@@H]3C(=O)N(C)C(=O)[C@@H]31)N2C(=O)c1ccccc1	i	·	·	·	·	·
O=C(NCc1ccco1)c1ccccc1NS(=O)(=O)c1ccc(Cl)s1	i	-0.96	-6	i	i	i
CCN(CC)c1ccc(C(=O)NNC(=O)C2CSC3(C)CCC(=O)N23)cc1 (stereo unspecified)	i	·	·	·	·	·
Cc1cccc(-c2nnc(-c3ccc4ccccc4c3)o2)c1	-9.2*	·	·	·	·	·
O=S(=O)(Nc1ccccc1N1CCCCC1)c1ccc(Cl)s1	i	-0.34	-4	-7.4*	i	i
O=c1c2cc(Br)ccc2nc(-c2cccc(C(F)(F)F)c2)n1O	i	0.13	73*	i	i	99*
CCCc1ccc(Oc2c(-c3ccc(O)c(C)c3O)n[nH]c2C)cc1	i	-1.5	-17	i	i	i

Bioassay records (PubChem BioAssay)
